The source of these data is ChEMBL document CHEMBL5674883, “The Heterochromatin Landscape in Migrating Cells and the Importance of H3K27me3 for Associated Transcriptome Alterations” (Cells, 2018).

Common to all, as to type: cell-based
The target of assay [1] is RNA polymerase II (Mus musculus) (UniProt P08775+Q8CFI7+P97760+A0A3Q4L2S8+Q80UW8+P61219+P62488+Q923G2+P60898+O08740+Q63871+P62876). Put plainly: Inhibition of RNA polymerase II in mouse B16-F1 migrating cells assessed as fold change in Zcchc10-RNA stability at 0.1 mM measured by […] analysis relative to control cells.
In assay [2] the target is Histone-lysine N-methyltransferase EZH2 (Mus musculus) (UniProt Q61188). Nature of the assay: Inhibition of EZH2 in mouse B16-F1 migrating cells assessed as fold change in H3K27me3-buffered regulated Ccdc126-mRNA expression at 3 uM measured by […] analysis relative to control cells. In outline:
(§1)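 Confluent B16-F1 cells on fibronectin-coated plates, cultured at 37 °C and 7% CO2, were scratched at multiple sites to induce migration. They were then held 3 h in growth medium containing 3 µM GSK343, with the inhibitor added 3 h before lysis. Unscratched cells served as controls. Poly A mRNA was analysed by RNA-seq (n=3 GSK343, n=5 controls). Linear models removed batch effects, and buffered genes were those altered only under GSK343 (FDR <0.05, fold change >1.3).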

For assay [3] the target is unchanged. Nature of the assay: Inhibition of EZH2 in mouse B16-F1 migrating cells assessed as fold change in H3K27me3-buffered regulated Tead4-mRNA expression at 3 uM measured by […] analysis relative to control cells. In outline: (§2)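 Confluent B16-F1 cells on fibronectin-coated plates were scratched at multiple sites, washed once with DMEM and left to migrate 3 h in growth medium (37 °C, 7% CO2); unscratched cells served as control. GSK343 (3 µM) was added 3 h before lysis. Poly A mRNA was sequenced (RNA-seq), with 5 replicates for untreated and 3 for treated cells. Differential expression was called by linear model with batch correction, at FDR <0.05 and fold change ≥1.3.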

The target is the same in assay [4]. Put plainly: Inhibition of EZH2 in mouse B16-F1 migrating cells assessed as fold change in H3K27me3-buffered regulated Hdac10-mRNA expression at 3 uM measured by […] analysis relative to control cells. In outline: as §1
The target is the same in assay [5]. Put plainly: Inhibition of EZH2 in mouse B16-F1 migrating cells assessed as fold change in H3K27me3-independent regulated Maff-mRNA expression at 3 uM measured by […] analysis relative to control cells. In outline:
as §2

Chain of Histone-lysine N-methyltransferase EZH2 (Mus musculus) (Q61188 whole entry): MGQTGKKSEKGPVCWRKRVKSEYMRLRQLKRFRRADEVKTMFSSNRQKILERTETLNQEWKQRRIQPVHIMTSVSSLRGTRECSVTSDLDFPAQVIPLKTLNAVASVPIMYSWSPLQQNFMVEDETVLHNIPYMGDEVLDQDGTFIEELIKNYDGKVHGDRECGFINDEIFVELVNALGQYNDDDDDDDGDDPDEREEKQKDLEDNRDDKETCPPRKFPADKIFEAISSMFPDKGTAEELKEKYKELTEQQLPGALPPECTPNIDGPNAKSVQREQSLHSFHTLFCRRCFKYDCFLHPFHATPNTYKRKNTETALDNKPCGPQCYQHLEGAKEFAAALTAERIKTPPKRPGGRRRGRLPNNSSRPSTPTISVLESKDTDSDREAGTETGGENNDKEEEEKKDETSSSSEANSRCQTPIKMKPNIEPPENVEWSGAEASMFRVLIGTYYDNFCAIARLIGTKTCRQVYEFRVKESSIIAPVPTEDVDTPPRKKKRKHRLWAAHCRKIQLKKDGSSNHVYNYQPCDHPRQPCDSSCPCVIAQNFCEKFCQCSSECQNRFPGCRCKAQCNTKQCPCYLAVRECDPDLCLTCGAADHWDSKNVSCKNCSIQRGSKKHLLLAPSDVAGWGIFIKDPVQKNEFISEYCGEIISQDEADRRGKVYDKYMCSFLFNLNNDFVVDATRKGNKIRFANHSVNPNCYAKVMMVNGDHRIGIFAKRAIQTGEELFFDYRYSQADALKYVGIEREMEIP

Take `OC[C@H]1O[C@@H](n2cnc3cc(Cl)c(Cl)cc32)[C@H](O)[C@@H]1O`: the log2FC in assay [1] is -0.7.
`CCCc1cc(C)[nH]c(=O)c1CNC(=O)c1cc(-c2ccnc(N3CCN(C)CC3)c2)cc2c1cnn2C(C)C`: the log2FC in assay [2] was -0.49; in assay [3] it was 0.38; in assay [4], -0.44; in assay [5] it was 0.76.
